Experimental findings from the array DNA melting data of Ke et al. (doi:10.1101/2024.01.08.574731) are described below.

A short description of data set [1]: melting temperature; fluorescence melt of hairpins on a sequencing array, two-state fit, raised by 9.35 °C to match UV melts. The conditions noted are these: sodium 0.088 M. The method in brief: (§1)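 With Cy3 and quencher oligos annealed, library hairpins on a sequenced MiSeq flow cell were imaged for Cy3 fluorescence in 50 mM Na-HEPES pH 8.0, 25 mM NaCl, in 2.5 °C steps up to 60 °C. Melting temperature and folding enthalpy were derived from bootstrapped two-state fits of signals normalised to pre-quench Cy3 and to control constructs. Four replicates were combined by inverse variance, with fitted temperatures raised by 9.35 °C to match UV melts.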

Data set [2] in a line: folding enthalpy; higher = less favourable; fluorescence melt of hairpins on a sequencing array, two-state fit. The note with it: sodium 0.088 M. A digest of the protocol: as §1

As to GCGTAGCGAAAGCCAAGC ((.(.((....)).).)), the Tm in data set [1] was 39.9 °C. In addition, the folding enthalpy in data set [2] is -8.12 kcal/mol.
In the same order, the values of GCGTAGCGAAAGCCAGGC ((.(.((....)).).)) are 31.1 °C and -5.07 kcal/mol.
In the same order, the values of GCGTAGCGAAAGCCATGC ((.(.((....)).).)) are 35.6 °C and -7.22 kcal/mol.
For GCGTAGCGAAAGCCCCGC (((..((....))..))), the Tm in data set [1] amounted to 35.9 °C. In addition, in data set [2], the folding enthalpy was -6.69 kcal/mol.
For GCGTAGCGAAAGCCTCGC (((..((....))..))), the Tm in data set [1] worked out at 44.1 °C. In addition, in data set [2], the folding enthalpy was -10.8 kcal/mol.
In the case of GCGTAGCGAAAGCGATGC ((.(.((....)).).)), in data set [1], the Tm worked out at 51.6 °C. The folding enthalpy in data set [2] was -13.9 kcal/mol.
In the same order, the values of GCGTAGCGAAAGCGCCGC (((..((....))..))) are 59.7 °C and -15.9 kcal/mol.
Take GCGTAGCGAAAGCTAAGC ((.((((....)))).)): the Tm in data set [1] stood at 58.5 °C. Also, in data set [2], the folding enthalpy was -16.1 kcal/mol.
For the sequence GCGTAGGGAAACCTATGC ((.((((....)))).)), the Tm in data set [1] was 50.3 °C. Moreover, in data set [2], the folding enthalpy was -34.1 kcal/mol.
GCGTAGGGAAACCTGCGC (((.(((....))).))): the Tm in data set [1] was 58.9 °C. The folding enthalpy in data set [2] was -37.7 kcal/mol.
As for GCGTATCGAAAGATCGC (((.(((....)))))), the Tm in data set [1] is 55.6 °C. For the same sequence, the folding enthalpy in data set [2] is -34.2 kcal/mol.
In the same order, the values of GCGTATGCGAAAGCACGC (((..(((....)))))) are 53.1 °C and -20.9 kcal/mol.
In the same order, the values of GCGTATGGAAACATGCGC (((.(((....))).))) are 57 °C and -38.2 kcal/mol.
In the same order, the values of GCGTATGGACGC ((((....)))) are 51.4 °C and -21 kcal/mol.
As to GCGTCAACGAAAGTTCGC (((..(((....)))))), the Tm in data set [1] worked out at 45 °C. Besides, the folding enthalpy in data set [2] is -27.6 kcal/mol.
In the same order, the values of GCGTCAAGACGC ((((....)))) are 55.1 °C and -29.9 kcal/mol.
As for GCGTCACCACGC ((((....)))), the Tm in data set [1] was 53 °C. Also, in data set [2], the folding enthalpy was -22.7 kcal/mol.
In the same order, the values of GCGTCACGAAAGTGCGC (((.(((....)))))) are 66.9 °C and -31.1 kcal/mol.
As to GCGTCAGGAAACTGGCGC (((.(((....))).))), in data set [1], the Tm worked out at 63 °C. In data set [2], the folding enthalpy was -43.8 kcal/mol.
In the same order, the values of GCGTCATCGAAAGATCGC (((..(((....)))))) are 44 °C and -24.4 kcal/mol.
In the same order, the values of GCGTCCAAACGC ((((....)))) are 51.4 °C and -18.8 kcal/mol.
In the same order, the values of GCGTCCAGACGC ((((....)))) are 56.6 °C and -28.7 kcal/mol.
As to GCGTCCATACGC ((((....)))), the Tm in data set [1] amounted to 52.7 °C. Besides, in data set [2], the folding enthalpy is -23.3 kcal/mol.
In the same order, the values of GCGTCCCACGC ((((...)))) are 56.3 °C and -25.9 kcal/mol.
In the same order, the values of GCGTCCCTACGC ((((....)))) are 53.7 °C and -23.2 kcal/mol.
Regarding GCGTCCGAAAGGAACGC ((((((....))).))), the Tm in data set [1] turned out to be 64.9 °C. The folding enthalpy in data set [2] is -35.7 kcal/mol.
In the same order, the values of GCGTCCGAAAGGAGCGC ((((((....))).))) are 66.8 °C and -22.9 kcal/mol.
In the same order, the values of GCGTCCGAAAGGATTCGC ((((((....)))..))) are 47.1 °C and -26.9 kcal/mol.
In the same order, the values of GCGTCCTTACGC ((((....)))) are 53.6 °C and -23.6 kcal/mol.
GCGTCGACACGC ((((....)))): the Tm in data set [1] came to 51.7 °C. Also, in data set [2], the folding enthalpy is -21.5 kcal/mol.
With GCGTCGACGAAAGTCCGC (((..(((....)))))), in data set [1], the Tm came out at 49.7 °C. For the same sequence, the folding enthalpy in data set [2] was -22.2 kcal/mol.
In the same order, the values of GCGTCGAGACGC ((((....)))) are 61 °C and -25.2 kcal/mol.
Turning to GCGTCGATACGC ((((....)))), in data set [1], the Tm was 52.2 °C. Besides, in data set [2], the folding enthalpy was -19.2 kcal/mol.
In the same order, the values of GCGTCGCAACGC ((((....)))) are 56.2 °C and -20 kcal/mol.
In the same order, the values of GCGTCGCACGC ((((...)))) are 64.5 °C and -17.5 kcal/mol.
In the same order, the values of GCGTCGCGAAAGCCAGGC ((.(.((....)).).)) are 33.8 °C and -10.6 kcal/mol.
As for GCGTCGCGAAAGCGGAGC ((..(((....)))..)), in data set [1], the Tm was determined as 67.5 °C. In addition, the folding enthalpy in data set [2] was -27.6 kcal/mol.
Turning to GCGTCGCGAAAGCTGCGC (((..((....))..))), the Tm in data set [1] was determined as 61.7 °C. Further, the folding enthalpy in data set [2] is -22.5 kcal/mol.
In the same order, the values of GCGTCGGGAAACCAACGC ((((.((....)).)))) are 51.5 °C and -41.5 kcal/mol.
